Experimental findings from ChEMBL document CHEMBL3112587, “Cytotoxic activity assessment, QSAR and docking study of novel bis-carboxamide derivatives of 4-pyrones synthesized by Ugi four-component reaction” (Eur J Med Chem, 2013) are described below.

Format in all cases: functional, cell-based
The subject of assay [1] is HL-60. In words: Cytotoxicity against human HL60 cells after 72 hrs by MTT assay. The method in brief: (§1)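 RPMI 1640 with penicillin/streptomycin and 10% FBS (20% for HL-60), 37 °C, 5% CO2. Seeding was 40,000 HL-60 (suspension), 50,000 LS180 or 30,000 MCF-7 (monolayer) cells/ml, overnight. Half the medium was replaced with 3-4 compound concentrations in duplicate (DMSO ≤0.5% final), 72 h, then MTT 0.5 mg/ml for 4 h. Read 570 nm minus 655 nm. IC50 versus untreated control by linear regression, mean ± SD.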
For orientation: Tetrazolium assays rely on reduction of a dye to a coloured formazan, in cell work by metabolically active cells.

Assay [2] concerns MCF7. In words: Cytotoxicity against human MCF7 cells after 72 hrs by MTT assay. The method in brief: as §1
The nature of assay [3]: Cytotoxicity against human LS180 cells after 72 hrs by MTT assay. The method in brief: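 Seeding was 40,000 HL-60 (suspension), 50,000 LS180 or 30,000 MCF-7 (monolayer) cells/ml, overnight. Half the medium was replaced with 3-4 compound concentrations in duplicate (DMSO ≤0.5% final), 72 h, then MTT 0.5 mg/ml for 4 h. IC50 versus untreated control by linear regression, mean ± SD.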

The mark [4] stands for this setting: Homo sapiens, HL-60, 72 h, read-out: IC50.
[5] abbreviates: Homo sapiens, HL-60, 72 h, read-out: pIC50 (converted).
Setting [6] is: Homo sapiens, MCF7, 72 h, read-out: IC50.
Setting [7] is: Homo sapiens, LS180, 72 h, read-out: IC50.

SMILES strings stand for the structures.

`O=C(NC1CCCCC1)C(c1cc(=O)c(OCc2ccccc2)co1)N(C(=O)c1ccccc1Cl)c1ccccc1` (stereo unspecified): the IC50 in assay [1] (setting [4]) was 66.2 µM; in assay [1] (setting [5]), 66.1 µM; in assay [2] (setting [6]) it was 84.2 µM; in assay [3] (setting [7]) it was 97.3 µM.
With `CC(C)(C)NC(=O)C(c1cc(=O)c(OCc2ccccc2)co1)N(C(=O)c1ccccc1)c1ccccc1` (stereo unspecified), the IC50 was 57.3 µM in assay [1] (setting [4]), 57.5 µM in assay [1] (setting [5]), 63.1 µM in assay [2] (setting [6]) and “Not Active” in assay [3] (ls180).
In the case of `Cc1ccc(N(C(=O)c2ccccc2Cl)C(C(=O)NC2CCCCC2)c2cc(=O)c(OCc3ccccc3)co2)cc1` (stereo unspecified), the IC50 in assay [1] (setting [4]) was 12.1 µM; in assay [1] (setting [5]), 12 µM; in assay [2] (setting [6]), 56.3 µM; in assay [3] (setting [7]) it was 63 µM.
Consider `Cc1ccc(N(C(=O)c2ccccc2Cl)C(C(=O)NC(C)(C)C)c2cc(=O)c(OCc3ccccc3)co2)cc1` (stereo unspecified), for which the IC50 is 42 µM in assay [1] (setting [4]), 41.7 µM in assay [1] (setting [5]), 53.8 µM in assay [2] (setting [6]) and 88.3 µM in assay [3] (setting [7]).
The like results for `Cc1ccc(N(C(=O)c2ccccc2)C(C(=O)NC2CCCCC2)c2cc(=O)c(OCc3ccccc3)co2)cc1` (stereo unspecified) were, in that order, 11.3 µM, 11.2 µM, 11.2 µM and 20.2 µM.
The matching figures for `CCCCc1ccc(N(C(=O)c2ccccc2Cl)C(C(=O)NC(C)(C)C)c2cc(=O)c(OCc3ccccc3)co2)cc1` (stereo unspecified): 16.2 µM, 16.2 µM, 28.6 µM and 88.2 µM.
The matching figures for `COc1ccc(N(C(=O)c2ccccc2Cl)C(C(=O)NC(C)(C)C)c2cc(=O)c(OCc3ccccc3)co2)cc1` (stereo unspecified): 52.9 µM, 52.5 µM, 47.2 µM and 77.3 µM.
Turning to `O=C(NC1CCCCC1)C(c1cc(=O)c(OCc2ccccc2)co1)N(C(=O)c1ccccc1Cl)c1ccc(Cl)cc1` (stereo unspecified), the IC50 was 30.5 µM in assay [1] (setting [4]), 30.2 µM in assay [1] (setting [5]), 168 µM in assay [2] (setting [6]) and “Not Active” in assay [3] (ls180).
Take `O=C(NC1CCCCC1)C(c1cc(=O)c(OCc2ccccc2)co1)N(C(=O)c1ccccc1)c1ccc(Cl)cc1` (stereo unspecified): the IC50 was 14.7 µM in assay [1] (setting [4]), 14.8 µM in assay [1] (setting [5]), “Not Active” in assay [2] (mcf7) and “Not Active” in assay [3] (ls180).
In the case of `O=C(NC1CCCCC1)C(c1cc(=O)cc(-c2ccccc2)o1)N(C(=O)c1ccccc1Cl)c1ccccc1` (stereo unspecified), the IC50 in assay [1] (setting [4]) is 72 µM; in assay [1] (setting [5]) it was 72.4 µM; in assay [2] (mcf7), “Not Active”; in assay [3] (ls180) it was “Not Active”.
Turning to `Cc1ccc(N(C(=O)c2ccccc2Cl)C(C(=O)NC2CCCCC2)c2cc(=O)cc(-c3ccccc3)o2)cc1` (stereo unspecified), the IC50 in assay [1] (setting [4]) is 22.2 µM; in assay [1] (setting [5]) it was 22.4 µM; in assay [2] (mcf7) it was “Not Active”; in assay [3] (ls180) it was “Not Active”.
Regarding `Cc1ccc(N(C(=O)c2ccccc2)C(C(=O)NC(C)(C)C)c2cc(=O)cc(-c3ccccc3)o2)cc1` (stereo unspecified), the IC50 in assay [1] (setting [4]) was 33 µM; in assay [1] (setting [5]), 33.1 µM; in assay [2] (setting [6]), 54.9 µM; in assay [3] (setting [7]), 122 µM.
As for `COc1ccc(N(C(=O)c2ccccc2Cl)C(C(=O)NC2CCCCC2)c2cc(=O)cc(-c3ccccc3)o2)cc1` (stereo unspecified), the IC50 result in assay [1] (hl-60), in assay [2] (mcf7) and in assay [3] (ls180) was “Not Active” in each case.
With `COc1ccc(N(C(=O)c2ccccc2Cl)C(C(=O)NC(C)(C)C)c2cc(=O)cc(-c3ccccc3)o2)cc1` (stereo unspecified), the IC50 in assay [1] (setting [4]) is 13.8 µM; in assay [1] (setting [5]), 13.8 µM; in assay [2] (setting [6]), 9.1 µM; in assay [3] (setting [7]), 16.1 µM.
Regarding `COc1cccc2c1C(=O)c1c(O)c3c(c(O)c1C2=O)C[C@@](O)(C(=O)CO)C[C@@H]3O[C@H]1C[C@H](N)[C@H](O)[C@H](C)O1` [DOXORUBICIN], in assay [1] (setting [4]), the IC50 came out at 0.01 µM.
